Data on six molecules can be found in ChEMBL document CHEMBL4190284, “Exploring the Sponge Consortium Plakortis symbiotica-Xestospongia deweerdtae as a Potential Source of Antimicrobial Compounds and Probing the Pharmacophore for Antituberculosis Activity of Smenothiazole A by Diverted Total Synthesis” (J Nat Prod, 2017).

Converted amounts (≈) assume the structure as drawn. Some results are limits rather than exact numbers.

Data set [1] concerns Mycobacterium tuberculosis. Nature of the data set: Antitubercular activity against Mycobacterium tuberculosis H37Rv by broth microdilution Alamar blue assay. The class given is functional. The gist of the method:
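Mtb H37Rv growth was measured by broth microdilution Alamar blue assay (MABA). Percentage inhibition at each concentration gave the MIC, defined as the lowest concentration preventing visible bacterial growth. Rifampicin served as positive control. Values are means of three experiments.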

The test system of data set [2] is Panel NCI-60 (60 carcinoma cell lines). Nature of the data set: Cytotoxicity against human NCI60 cells assessed as cell growth at 10 uM relative to control. The class given is cell-based. The gist of the method:
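Single-dose screen at 10 μM across the full NCI 60 cell line panel; read-out was percent cell growth.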

A further data set concerns DU-145. Nature of the data set: Cytotoxicity against human DU145 cells assessed as reduction in cell viability. The class given is functional, cell-based.
A further data set has as its system Vero. Nature of the data set: Cytotoxicity against African green monkey Vero cells assessed as reduction in cell viability. Type of data set: cell-based. As to conditions: Chlorocebus sabaeus.
The test system of a further data set is Plasmodium falciparum. The data set can be described thus: Antiplasmodial activity against Plasmodium falciparum W2 assessed as parasite growth inhibition relative to control. The class given is functional.
Another data set concerns A2058. Nature of the data set: Cytotoxicity against human A2058 cells assessed as reduction in cell viability. The class given is functional, cell-based.

With `C=C(C/C=C(\C)C(=O)N[C@H](C(=O)N1CCC[C@H]1c1nccs1)C(C)C)Cc1ccccc1`, in data set [1], the MIC (as a rule, the smallest concentration in the dilution series that meets the test's criterion for growth inhibition) was over 128 µg/mL. Further, the Activity in data set [2] is over 90%.
In data set [1], `CC1=C(O)[C@@](C)(CCCCCCCCCCCCc2ccc(O)cc2)OC1=O` came in with an MIC of over 128 µg/mL.
`C/C(=C\C/C(=C\Cl)Cc1ccccc1)C(=O)N[C@H](C(=O)N1CCC[C@H]1c1nccs1)C(C)C`: the IC50 (in general, the concentration at which inhibition is half-maximal) in the data set with DU-145 was 15 µM; in the data set with Vero, over 128 µg/mL; in the data set with A2058 it was 20 µM. Also, in data set [1], it took 4.1 µg/mL (≈ 8.43 µM) to inhibit growth (MIC). In addition, the “growth inhibition (GI)” value with Plasmodium falciparum came out at 55%.
Consider `CC1=C(O)[C@@](C)(CCCCC[C@H](C)CCCCc2ccc(O)cc2)OC1=O`, for which the MIC in data set [1] is over 128 µg/mL.
On the same count and under the same terms, the same measure for `CC1=C(O)[C@@](C)(CCCCC[C@H](C)CCCCc2ccc(O)c(O)c2)OC1=O`: over 128 µg/mL.
The molecule `CO[C@H]1/C=C/O[C@@]2(C)Oc3c(C)c(O)c4c(O)c(c(/C=N/N5CCN(C)CC5)c(O)c4c3C2=O)NC(=O)/C(C)=C\C=C\[C@H](C)[C@H](O)[C@@H](C)[C@@H](O)[C@@H](C)[C@H](OC(C)=O)[C@@H]1C` [RIFAMPIN] displayed an MIC in data set [1] of 0.1 µg/mL (≈ 0.122 µM).
